Source: ChEMBL document CHEMBL5136958, “The development of HEC-866 and its analogues for the treatment of idiopathic pulmonary fibrosis” (RSC Med Chem, 2021)
Activity calls are given as the source filed them. The rule behind the calls is not given here.

What was measured:
[1] = Intrinsic clearance in monkey liver microsomes by LC-MS/MS analysis; type: ADME, Macaca mulatta, Microsome; details: rhesus monkey, read-out: CLH
In short: (§1)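 Liver microsomes were incubated with the compound at 37 °C with NADPH as cofactor and sampled at 0, 5, 15, 30 and 60 min. Half-life (min) and in vitro CLint (mL min⁻¹ kg) were derived from these samples.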

[2] = Half life in human liver microsomes by LC-MS/MS analysis; type: ADME, Microsome
In short: (§2)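 Liver microsomes (human, monkey, dog, rat, mouse) incubated with test compound at 37 °C with NADPH cofactor; samples at 0, 5, 15, 30, 60 min for half-life and in vitro CLint.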

[3] = Oral bioavailability in dog at 5 mg/kg by LC-MS/MS analysis; type: ADME, organism-based, Canis lupus familiaris; details: in vivo
HFL1 [4] = test: Antiproliferative activity against human HFL1 cells assessed as reduction in cell proliferation measured after 24 hrs by CCK-8 assay; type: functional, cell-based; details: HFL1, 24 h
In short: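 Human fetal lung fibroblasts (HFL-1); growth inhibition quantified with CCK-8; IC50 averaged from 3 experiments, each in duplicate.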

[5] = Oral bioavailability in Sprague-Dawley rat model of bleomycin-induced pulmonary fibrosis at 5 mg/kg by LC-MS/MS analysis; type: ADME, organism-based; details: in vivo
In short: (§3)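 Male Sprague-Dawley rats with induced pulmonary fibrosis were dosed 2.0 mg kg⁻¹ i.v. or 5.0 mg kg⁻¹ p.o. Plasma was stored at -70 °C, and the supernatant was analysed by LC-MS/MS.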

Cytochrome P450 3A4 = Cytochrome P450 3A4 (Homo sapiens, UniProt P08684); test: Inhibition of CYP3A4 in human liver microsomes by LC-MS/MS analysis; type: ADME, Microsome
In short: (§4)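 Human microsomes incubated with CYP-specific substrates (1A2, 2C9, 2C19, 2D6, 3A4) and test compound at 0.0–10 μM; IC50 determined.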

[6] = Half life in Sprague-Dawley rat model of bleomycin-induced pulmonary fibrosis at 2 mg/kg, iv by LC-MS/MS analysis; type: ADME, organism-based; details: in vivo
In short: (§5)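 Male Sprague-Dawley rats with induced pulmonary fibrosis; single i.v. (2.0 mg kg⁻¹) or p.o. (5.0 mg kg⁻¹) administration. Plasma samples stored at −70 °C; the supernatant was analysed by LC-MS/MS for PK parameters.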

[7] = AUC(infinity) in Sprague-Dawley rat model of bleomycin-induced pulmonary fibrosis at 5 mg/kg, po by LC-MS/MS analysis; type: ADME, organism-based; parameters: time infinity, dose 5 mg/kg, route po; details: in vivo; in short: as §5
[8] = Half life in dog at 5 mg/kg, po by LC-MS/MS analysis; type: ADME, organism-based, Canis lupus familiaris; details: in vivo
[9] = AUC(infinity) in Sprague-Dawley rat model of bleomycin-induced pulmonary fibrosis at 2 mg/kg, iv by LC-MS/MS analysis; type: ADME, organism-based; parameters: time infinity, dose 2 mg/kg, route iv; details: in vivo; in short: as §5
[10] = Cmax in cynomolgus monkey at 5 mg/kg, po by LC-MS/MS analysis; type: ADME, organism-based, Macaca fascicularis; parameters: dose 5 mg/kg, route po; details: in vivo
[11] = Mutagenecity in Salmonella typhimurium TA98 at 7.8 to 1000 ug measured after 2 to 3 days by mini-Ames test; type: toxicity, Salmonella enterica subsp. enterica serovar Typhimurium; details: dose lower 7.8 µg, time lower 2 day, dose upper 1000 µg, time upper 3 day
In short: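 Bacterial reverse mutation assay scoring reverse gene mutations at the histidine locus in Salmonella typhimurium strains TA98 and TA100.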

HFL1 [12] = test: Antifibrotic activity in TGF-beta1-induced HFL1 cell injury assessed as down regulation of collagen 1 mRNA expression at 0.625 to 10 uM measured after 24 hrs by RT-PCR analysis; type: functional, cell-based; details: Homo sapiens, dose 0.625-10 µM
In short: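 TGF-β1-induced HFL-1 cells treated 24 h (test range 0.625–10 μM; comparator 3 mM); collagen 1 and collagen 3 mRNA measured by RT-PCR; mean of n = 3.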

[13] = AUClast in Sprague-Dawley rat model of bleomycin-induced pulmonary fibrosis at 5 mg/kg, po by LC-MS/MS analysis; type: ADME, organism-based; parameters: time 0 - last, dose 5 mg/kg, route po; details: in vivo; in short: as §5
[14] = Tmax in Sprague-Dawley rat model of bleomycin-induced pulmonary fibrosis at 5 mg/kg, po by LC-MS/MS analysis; type: ADME, organism-based; details: in vivo; in short: as §3
[15] = Intrinsic clearance in rat liver microsomes by LC-MS/MS analysis; type: ADME, Microsome; details: read-out: CLH; in short: as §1
[16] = Half life in mouse liver microsomes by LC-MS/MS analysis; type: ADME, Microsome; in short: as §2
Cytochrome P450 1A2 = biological target: T1, Cytochrome P450 1A2 (Homo sapiens, UniProt P05177); test: Inhibition of CYP1A2 in human liver microsomes by LC-MS/MS analysis; type: ADME, Microsome; in short: as §4
T1 sequence (P05177 whole entry): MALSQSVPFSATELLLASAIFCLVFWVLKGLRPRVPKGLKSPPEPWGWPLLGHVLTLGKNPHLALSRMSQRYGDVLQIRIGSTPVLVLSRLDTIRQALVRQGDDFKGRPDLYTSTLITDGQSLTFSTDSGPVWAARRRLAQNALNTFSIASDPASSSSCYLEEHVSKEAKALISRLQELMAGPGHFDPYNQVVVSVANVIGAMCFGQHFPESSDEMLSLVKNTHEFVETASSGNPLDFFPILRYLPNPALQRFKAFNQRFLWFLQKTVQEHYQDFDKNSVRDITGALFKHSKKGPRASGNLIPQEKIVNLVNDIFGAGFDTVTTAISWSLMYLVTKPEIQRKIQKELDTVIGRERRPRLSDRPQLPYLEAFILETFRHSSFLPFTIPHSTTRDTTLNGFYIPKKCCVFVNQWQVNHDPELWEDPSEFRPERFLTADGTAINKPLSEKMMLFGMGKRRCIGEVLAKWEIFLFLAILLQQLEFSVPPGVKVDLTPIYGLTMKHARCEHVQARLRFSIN

Cytochrome P450 3A4, sequence (P08684 whole entry): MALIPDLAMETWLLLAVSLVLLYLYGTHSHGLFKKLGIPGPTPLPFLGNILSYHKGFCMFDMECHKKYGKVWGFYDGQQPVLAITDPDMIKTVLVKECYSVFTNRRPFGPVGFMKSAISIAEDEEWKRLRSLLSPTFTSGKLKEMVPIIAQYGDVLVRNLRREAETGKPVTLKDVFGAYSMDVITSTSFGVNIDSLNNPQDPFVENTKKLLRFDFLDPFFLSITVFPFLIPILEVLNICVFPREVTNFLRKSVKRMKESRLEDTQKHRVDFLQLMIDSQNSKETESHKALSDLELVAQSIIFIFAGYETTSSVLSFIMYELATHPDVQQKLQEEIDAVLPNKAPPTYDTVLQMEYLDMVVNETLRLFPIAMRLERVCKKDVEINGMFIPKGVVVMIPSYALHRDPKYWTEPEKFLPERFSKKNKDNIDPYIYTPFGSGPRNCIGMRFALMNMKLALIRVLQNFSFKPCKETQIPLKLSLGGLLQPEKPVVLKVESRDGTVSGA

SMILES: Cc1cc(=O)n(-c2ccc(N3CCC(Cc4ccc(Cl)c(F)c4)CC3)c(Cl)c2)c(C)n1
- CLint scaled [1]: 48.6 mL/min/kg
- half-life [2]: 104 min
- bioavailability [3]: 15%
- IC50 (HFL1 [4]): 60 µM
- bioavailability [5]: 105%
- IC50 (Cytochrome P450 3A4): > 10 µM
- half-life [6]: 1560 min
- AUC(0-inf) [7]: 17100 ng·h/mL
- half-life [8]: 1620 min
- AUC(0-inf) [9]: 7980 ng·h/mL
- Cmax [10]: 1060 ng/mL
- Activity [11]: Non-Toxic
- Activity (HFL1 [12]): Active
- AUC(0-t) [13]: 11200 ng·h/mL
- Tmax [14]: 1.7 h
- CLint scaled [15]: 24.2 mL/min/kg
- half-life [16]: 70.9 min
- IC50 (Cytochrome P450 1A2): > 10 µM
